Results pooled from the literature.

Cc1cc2c(cc1N1C(=O)c3cccc4c(CCCO)ccc(c34)C1=O)n(C)c(=O)n2C (racemic)  GI50 (CHL-1; cell growth or viability, resazurin): 7.4 µM
COc1ccc(/C=N/NC(=O)c2ccc(Nc3cc(C)nc4c(O)cccc34)cc2)cc1O  inhibition (SMMC-7721; cell growth or viability, MTT; 20 µM): 30.3%
Cc1cc(=O)n(C)c2cc(N3C(=O)CC[C@H](NS(=O)(=O)CC(C)C)[C@H]3c3ccc(Cl)cc3)ccc12  EC50 (HL-60; cell growth or viability; 7 days): 5030 nM
Cc1ccc2nc(-c3cccc([N+](=O)[O-])c3)[nH]c2c1  IC50 (human Rhabdomyosarcoma cell; cell growth or viability, MTT; 48 h): 93.3 µM
FC(F)(F)SCCOc1ccc(Oc2ccccc2)cc1  CC50 (Vero; cell growth or viability; 72 h): > 20 µM
C[C@@H](Oc1cc(-c2cnn(C3CCNCC3)c2)cnc1N)c1c(Cl)ccc(F)c1Cl  inhibition (NCI-H3122; cell growth or viability, MTT; 0.2 µg/mL, 72 h): 52.9%
Oc1cccc(-c2nc3ccccc3[nH]2)c1  IC50 (human Rhabdomyosarcoma cell; cell growth or viability, MTT; 48 h): 73.8 µM
C/C(=N\O)c1ccc(-c2ccc(F)cc2)c(Cl)c1O  viability (NCI-H1299; cell growth or viability, MTT; 30 µM, 48 h): 69%
Cc1cc(Nc2ccc(C(=O)N/N=C/c3cccs3)cc2)c2cccc(O)c2n1  inhibition (SMMC-7721; cell growth or viability, MTT; 20 µM): 40.7%
C=C(F)C(=O)N1CCN(c2nc(OC[C@@H]3CCCN3C)nc3c2CCN(c2cccc4cccc(Cl)c24)C3)C[C@@H]1CC#N  GI50 (NCI-H1437; cell growth or viability, ATP luminescence; 5 days): 2.22 µM
Cc1cc(Nc2ccc(C(=O)N/N=C/c3ccc(C)s3)cc2)c2cccc(O)c2n1  inhibition (SMMC-7721; cell growth or viability, MTT; 20 µM): 25.1%
O=C1CCC(N2Cc3cc(CNC(=O)C(F)(F)c4ccc(Cl)cc4)ccc3C2=O)C(=O)N1 (centres unmarked)  EC50 (MHHCALL4; cell growth or viability, ATP luminescence): 4.13 nM
Cc1cccc(/C=N/NC(=O)c2ccc(Nc3cc(C)nc4c(O)cccc34)cc2)n1  inhibition (SMMC-7721; cell growth or viability, MTT; 20 µM): 19.9%
CC(=O)c1cccc(N=Nc2c(C(=O)O)cc(O)c(O)c2O)c1  inhibition (RAW264.7; IL-6 release, inhibitor, ELISA; 10 µM, LPS-stimulated): 43%
N#CSCCOc1ccccc1Oc1ccccc1  CC50 (Vero; cell growth or viability; 72 h): > 20 µM
Cc1ccc(NC(=O)NCc2ccc3c(c2)CN(C2CCC(=O)NC2=O)C3=O)cc1Cl (centres unmarked)  EC50 (MHHCALL4; cell growth or viability, ATP luminescence): 0.0019 nM
Cc1cc(Nc2ncc(Cl)c(Nc3ccccc3S(=O)(=O)C(C)C)n2)c(OC(C)C)cc1C1CCNCC1  inhibition (NCI-H3122; cell growth or viability, MTT; 0.08 µg/mL, 72 h): 64.2%
N#C[Se]CC1Cc2ccc(Oc3ccccc3)cc2O1 (racemic)  CC50 (Vero; cell growth or viability; 72 h): > 20 µM
CC(=O)Oc1ccc(/C=N/NC(=O)c2ccc(Nc3cc(C)nc4c(O)cccc34)cc2)cc1  inhibition (SMMC-7721; cell growth or viability, MTT; 20 µM): 14.1%
COc1cccc(-c2nc3ccccc3n2Cc2ccccc2)c1  IC50 (human Rhabdomyosarcoma cell; cell growth or viability, MTT): 33 µM
Cc1ccc(/C=N/NC(=O)c2ccc(Nc3cc(C)nc4c(O)cccc34)cc2)cc1  inhibition (SMMC-7721; cell growth or viability, MTT; 20 µM): 50.8%
C/C(=N\O)c1ccc(-c2ccc(OC(F)(F)F)cc2)c(Cl)c1O  viability (NCI-H1299; cell growth or viability, MTT; 30 µM, 48 h): 106%
CC(=O)O[C@H]1C(=O)[C@@]2(C)[C@H]([C@H](OC(=O)c3ccccc3)[C@]3(O)C[C@H](OC(=O)[C@H](O)[C@@H](NC(=O)c4ccccc4)c4ccccc4)C(C)=C1C3(C)C)[C@]1(OC(C)=O)CO[C@@H]1C[C@@H]2O  IC50 (human Rhabdomyosarcoma cell; cell growth or viability, MTT): 6.13 µM
CS(=O)(=O)CCNCc1ccc(-c2ccc3ncnc(Nc4ccc(OCc5cccc(F)c5)c(Cl)c4)c3c2)o1  EC50 (NCI-H1299; cell growth or viability, MTT; 72 h): 41000 nM
Cc1ccc2nc(-c3ccc([N+](=O)[O-])cc3)[nH]c2c1  IC50 (human Rhabdomyosarcoma cell; cell growth or viability, MTT; 48 h): 26.2 µM
C/C(=N\O)c1ccc(-c2ccc(O)c(Cl)c2)c(Cl)c1O  viability (NCI-H1299; cell growth or viability, MTT; 30 µM, 48 h): 80%
Cc1cc(Nc2ccc(C(=O)N/N=C/c3ccc(N(C)C)cc3)cc2)c2cccc(O)c2n1  inhibition (SMMC-7721; cell growth or viability, MTT; 20 µM): 33.6%
C/C(=N\O)c1ccc(-c2cccc(OC(F)(F)F)c2)c(Cl)c1O  viability (NCI-H1299; cell growth or viability, MTT; 30 µM, 48 h): 83%
Cc1cc(Nc2ccc(C(=O)N/N=C/c3nc4ccccc4[nH]3)cc2)c2cccc(O)c2n1  inhibition (SMMC-7721; cell growth or viability, MTT; 20 µM): 28.3%
COC(=O)c1ccc2c(c1)NC(=O)/C2=C(\Nc1ccc(N(C)C(=O)CN2CCN(C)CC2)cc1)c1ccccc1  inhibition (L929; cell growth or viability, MTT; 10 µM, 24 h): < 50%
C=CC(=O)N1CCN(c2nc(=O)n(-c3c(C)ccnc3C(C)C)c3nc(-c4c(O)cccc4F)c(F)cc23)[C@@H](C)C1  GI50 (NCI-H1437; cell growth or viability, ATP luminescence; 5 days): > 10 µM
C/C(=N\O)c1ccc(-c2cccc(O)c2)c(Cl)c1O  viability (NCI-H1299; cell growth or viability, MTT; 30 µM, 48 h): 22%
